Laboratory results published in ChEMBL document CHEMBL1143558, “Discovery of a novel series of peroxisome proliferator-activated receptor alpha/gamma dual agonists for the treatment of type 2 diabetes and dyslipidemia” (J Med Chem, 2005).

Columns and labels:
[1] = biological target: T1, Peroxisome proliferator-activated receptor alpha (Homo sapiens, UniProt Q07869); assay: Effective concentration against human Peroxisome proliferator activated receptor alpha in Gal4 transactivation assay
T1 sequence (Q07869 whole entry): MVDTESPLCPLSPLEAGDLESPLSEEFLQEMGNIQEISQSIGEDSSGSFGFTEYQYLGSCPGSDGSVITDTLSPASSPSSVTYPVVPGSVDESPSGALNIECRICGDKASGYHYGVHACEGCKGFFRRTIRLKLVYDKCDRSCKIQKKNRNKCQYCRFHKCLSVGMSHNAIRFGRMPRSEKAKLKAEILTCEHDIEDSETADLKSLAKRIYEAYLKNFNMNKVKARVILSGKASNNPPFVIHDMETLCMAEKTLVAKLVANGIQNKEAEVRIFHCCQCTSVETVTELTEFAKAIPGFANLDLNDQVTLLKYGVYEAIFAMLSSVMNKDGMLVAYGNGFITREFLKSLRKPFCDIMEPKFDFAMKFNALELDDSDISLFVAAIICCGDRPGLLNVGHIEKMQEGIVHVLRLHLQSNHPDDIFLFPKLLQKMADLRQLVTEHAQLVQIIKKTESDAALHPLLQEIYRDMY

[2] = biological target: T1, Peroxisome proliferator-activated receptor alpha; assay: Inhibition of human Peroxisome proliferator activated receptor alpha binding
[3] = biological target: T2, Peroxisome proliferator-activated receptor alpha (Canis lupus familiaris, UniProt Q95N78); assay: Agonist activity against dog Peroxisome proliferator activated receptor alpha; assay type: functional
T2 sequence (Q95N78 whole entry): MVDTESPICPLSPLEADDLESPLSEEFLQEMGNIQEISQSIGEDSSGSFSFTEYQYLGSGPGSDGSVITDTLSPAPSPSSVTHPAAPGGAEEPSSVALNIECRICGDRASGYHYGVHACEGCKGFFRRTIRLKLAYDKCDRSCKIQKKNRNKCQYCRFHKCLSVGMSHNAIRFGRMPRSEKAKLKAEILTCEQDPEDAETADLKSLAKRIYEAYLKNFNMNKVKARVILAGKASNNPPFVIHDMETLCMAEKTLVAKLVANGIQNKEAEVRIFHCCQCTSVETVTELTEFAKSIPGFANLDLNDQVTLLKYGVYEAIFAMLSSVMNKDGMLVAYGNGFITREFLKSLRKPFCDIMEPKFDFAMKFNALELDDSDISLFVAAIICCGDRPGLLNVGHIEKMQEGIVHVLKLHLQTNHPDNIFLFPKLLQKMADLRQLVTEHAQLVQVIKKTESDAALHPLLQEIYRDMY
Summary of the method: (§1)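 Chimeric GAL4 fusions carrying the PPARα receptor from dog, hamster or mouse, constructed like the human transactivation assay. Run in transiently transfected COS-1 cells, with agonist activity read as EC50.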

[4] = biological target: T3, Peroxisome proliferator-activated receptor alpha (Mus musculus, UniProt P23204); assay: Agonist activity against mouse Peroxisome proliferator activated receptor alpha; assay type: functional; summary of the method: as §1
T3 sequence (P23204 whole entry): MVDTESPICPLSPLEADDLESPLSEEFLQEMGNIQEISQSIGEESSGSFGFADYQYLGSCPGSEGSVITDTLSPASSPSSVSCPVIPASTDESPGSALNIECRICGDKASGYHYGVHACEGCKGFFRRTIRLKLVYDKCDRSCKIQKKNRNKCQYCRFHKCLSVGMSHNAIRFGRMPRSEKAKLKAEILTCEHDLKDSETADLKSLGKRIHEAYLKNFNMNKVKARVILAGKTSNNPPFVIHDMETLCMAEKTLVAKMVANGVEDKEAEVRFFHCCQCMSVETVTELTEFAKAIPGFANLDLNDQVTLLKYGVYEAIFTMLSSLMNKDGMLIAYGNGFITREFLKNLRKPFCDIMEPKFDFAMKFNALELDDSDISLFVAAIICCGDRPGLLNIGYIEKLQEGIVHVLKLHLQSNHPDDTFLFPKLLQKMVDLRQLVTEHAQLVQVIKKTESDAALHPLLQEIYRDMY

[5] = biological target: T4, Peroxisome proliferator-activated receptor gamma (Homo sapiens, UniProt P37231); assay: Maximal effect against human Peroxisome proliferator activated receptor gamma in Gal4 transactivation assay
T4 sequence (P37231 whole entry): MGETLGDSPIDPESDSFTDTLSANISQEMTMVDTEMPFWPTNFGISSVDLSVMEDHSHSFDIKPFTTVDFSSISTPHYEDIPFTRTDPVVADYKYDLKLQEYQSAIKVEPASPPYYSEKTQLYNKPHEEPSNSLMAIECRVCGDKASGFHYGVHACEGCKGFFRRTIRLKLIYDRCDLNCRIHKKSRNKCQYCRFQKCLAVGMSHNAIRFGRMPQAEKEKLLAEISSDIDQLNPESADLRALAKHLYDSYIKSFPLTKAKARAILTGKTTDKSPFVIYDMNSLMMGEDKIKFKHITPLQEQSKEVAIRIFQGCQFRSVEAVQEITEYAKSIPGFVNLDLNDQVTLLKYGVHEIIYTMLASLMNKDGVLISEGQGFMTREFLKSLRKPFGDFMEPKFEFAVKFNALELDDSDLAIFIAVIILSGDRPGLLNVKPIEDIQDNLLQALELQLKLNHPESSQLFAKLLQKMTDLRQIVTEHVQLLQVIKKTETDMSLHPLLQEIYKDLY
Summary of the method: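 Chimeric GAL4-hPPARγ transactivation assay in transiently transfected COS-1 cells. The response is given as percent at 3 µM, the mean of n = 3.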

[6] = biological target: T4, Peroxisome proliferator-activated receptor gamma; assay: Inhibition of human Peroxisome proliferator activated receptor gamma binding
[7] = biological target: T4, Peroxisome proliferator-activated receptor gamma; assay: Effective concentration against human Peroxisome proliferator activated receptor gamma in Gal4 transactivation assay
[8] = biological target: T4, Peroxisome proliferator-activated receptor gamma; assay: Effective concentration against human Peroxisome proliferator activated receptor gamma in Gal4 transactivation assay; Not active at 3 uM
Summary of the method: (§2)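 Chimeric GAL4-hPPARα or GAL4-hPPARγ transactivation assay in transiently transfected COS-1 cells. Compounds were titrated up to 3 µM, the highest concentration tested. […] "Not active" means no activity at 3 µM.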

[9] = biological target: T1, Peroxisome proliferator-activated receptor alpha; assay: Effective concentration against human Peroxisome proliferator activated receptor alpha in Gal4 transactivation assay; Not active at 3 uM; summary of the method: as §2

Row | Compound | EC50 [1] [µM] | IC50 [2] [µM] | EC50 [3] [µM] | EC50 [4] [µM] | Emax [5] [%] | IC50 [6] [µM] | EC50 [7] [µM] | EC50 [8] | EC50 [9]
1 | CCCc1cc2c(C(F)(F)F)noc2c(CCC)c1OC(C)(C)C(=O)O | 0.3 | 0.23 | 0.55 | 0.18 | 25 | 1.58 |  |  | 
2 | CCCc1cc2c(C(F)(F)F)noc2c(CCC)c1OC(C)(CC)C(=O)O (configuration not stated) | 0.75 | 0.1 |  |  | 26 | > 15 |  |  | 
3 | CCCc1cc2c(C(F)(F)F)noc2c(CCC)c1OCC(C)(C)C(=O)O |  | > 50 |  |  |  | > 15 |  | Not Active | Not Active
4 | CCCc1cc2c(C(F)(F)F)noc2c(CCC)c1OC(C)C(=O)O (configuration not stated) | 0.62 | 1.03 |  |  | 21 | > 10 |  |  | 

The remaining lines, values ahead:

Row | EC50 [1] [µM] | IC50 [2] [µM] | EC50 [3] [µM] | EC50 [4] [µM] | Emax [5] [%] | IC50 [6] [µM] | EC50 [7] [µM] | EC50 [8] | EC50 [9] | Compound
5 | 0.01 | 0.48 |  |  |  | 1.22 | 1.3 |  |  | CCCc1cc(C(=O)CC)cc(CCC)c1OC(C)(C)C(=O)O
6 |  | > 10 |  |  |  | > 10 |  | Not Active | Not Active | CCCc1c(OC(C)(C)C(=O)O)ccc2c(C(F)(F)F)noc12
7 | 15 | 35 |  |  |  |  |  |  |  | CC(C)(Oc1ccc(C(=O)c2ccc(Cl)cc2)cc1)C(=O)O [FENOFIBRIC ACID]
8 | 0.06 | 1.51 |  |  |  | 1.62 | 1.1 |  |  | CCCc1cc2c(OC)noc2c(CCC)c1OC(C)(C)C(=O)O
